Calls of active or inactive are those of the source. The rule behind the calls is not given here.
What was measured:
MDA-MB-231 [1] = experiment: Induction of apoptosis in human MDA-MB-231 cells assessed as early apoptotic cells at 4 uM incubated for 24 hrs by annexin-V-FITC and PI staining based flow cytometry analysis (reference value: 0.28 to 4.68 %); assay type: functional
Outline: (§1)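 MDA-MB-231 cells (1 × 10^6) grown 24 h in six-well plates, then treated for 24 h. Cells trypsinized, PBS-washed and stained with Annexin V-FITC/PI in binding buffer for 10 min in the dark at room temperature. Early/late apoptotic fractions quantified by flow cytometry.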

MDA-MB-231 [2] = experiment: Induction of apoptosis in human MDA-MB-231 cells assessed as necrotic cells at 6 uM incubated for 24 hrs by annexin-V-FITC and PI staining based flow cytometry analysis (reference value: 0.01 to 0.8 %); assay type: functional
Tubulin (Homo sapiens) = Tubulin (Homo sapiens) (UniProt P68371+Q9H4B7+P0DPH7+P68366+Q13509+Q71U36+P04350+Q3ZCM7+P07437+P68363+Q9BQE3+Q6PEY2+Q13885+Q9BVA1+Q9BUF5); experiment: Induction of tubulin polymerization (unknown origin) at 10 uM incubated for 1 hr by spectrometric analysis; assay type: protein-complex assay
MDA-MB-231 [3] = experiment: Induction of apoptosis in human MDA-MB-231 cells assessed as necrotic cells at 4 uM incubated for 24 hrs by annexin-V-FITC and PI staining based flow cytometry analysis (reference value: 0.01 to 0.8 %); assay type: functional
MDA-MB-231 [4] = experiment: Cytotoxicity against human MDA-MB-231 cells assessed as reduction in cell viability incubated for 24 hrs by MTT assay; assay type: functional, cell-based; conditions: MDA-MB-231, 24 h
Outline: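 MTT viability: cells seeded at 1 × 10^4/well, grown 24 h, then exposed to a concentration range of compound for 24 h. MTT (5 mg/mL stock) added for 3 h, formazan dissolved in DMSO, absorbance read at 540 nm.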

MDA-MB-231 [5] = experiment: Induction of cell cycle arrest in human MDA-MB-231 cells assessed as accumulation at G2/M phase at 4 uM incubated for 24 hrs by PI staining based flow cytometry analysis (reference value: 4.35 to 19.56 %); assay type: functional
MDA-MB-231 [6] = experiment: Induction of apoptosis in human MDA-MB-231 cells assessed as viable cells at 4 uM incubated for 24 hrs by annexin-V-FITC and PI staining based flow cytometry analysis (reference value: 95.27 to 97.16 %); assay type: functional; conditions: read-out: Activity
MDA-MB-231 [7] = experiment: Induction of autophagy in human MDA-MB-231 cells at 2 to 4 uM incubated for 24 hrs by MDC staining based fluorescence microscopic analysis; assay type: functional, cell-based; conditions: dose 2-4 µM
Outline: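 Autophagic vacuoles detected in MDA-MB-231 cells (1 × 10^6) seeded on cover slips for 24 h, then treated 24 h. Cells PBS-washed, stained with 0.05 mM monodansylcadaverine for 30 min in dark at room temperature, washed, and examined by fluorescence microscopy.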

MDA-MB-231 [8] = experiment: Induction of cell cycle arrest in human MDA-MB-231 cells assessed as accumulation at S phase at 2 uM incubated for 24 hrs by PI staining based flow cytometry analysis (reference value: 40.37 to 57.89 %); assay type: functional
MDA-MB-231 [9] = experiment: Induction of cell cycle arrest in human MDA-MB-231 cells assessed as accumulation at S phase at 4 uM incubated for 24 hrs by PI staining based flow cytometry analysis (reference value: 40.37 to 57.89 %); assay type: functional
[10] = molecular target: T1, Estrogen receptor (Homo sapiens) (UniProt P03372); experiment: Transactivation of ERalpha (unknown origin) transfected in human MDA-MB-231 cells at 1 uM by dual luciferase receptor assay; assay type: cell-based
T1 sequence (whole entry): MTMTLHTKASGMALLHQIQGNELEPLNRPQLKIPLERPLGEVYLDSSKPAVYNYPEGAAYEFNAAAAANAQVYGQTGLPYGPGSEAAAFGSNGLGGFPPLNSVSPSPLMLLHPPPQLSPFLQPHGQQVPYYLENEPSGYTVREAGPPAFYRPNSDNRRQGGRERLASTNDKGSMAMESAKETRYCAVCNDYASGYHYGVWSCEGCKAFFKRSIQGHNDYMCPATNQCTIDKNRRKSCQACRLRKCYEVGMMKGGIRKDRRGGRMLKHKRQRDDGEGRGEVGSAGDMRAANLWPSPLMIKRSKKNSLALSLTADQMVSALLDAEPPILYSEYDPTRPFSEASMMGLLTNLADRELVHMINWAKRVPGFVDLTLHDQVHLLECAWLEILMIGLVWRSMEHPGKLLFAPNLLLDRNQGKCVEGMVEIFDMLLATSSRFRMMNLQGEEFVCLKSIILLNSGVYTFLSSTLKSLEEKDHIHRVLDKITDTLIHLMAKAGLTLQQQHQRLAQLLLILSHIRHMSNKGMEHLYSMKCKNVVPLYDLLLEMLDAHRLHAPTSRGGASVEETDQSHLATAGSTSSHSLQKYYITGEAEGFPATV
Outline: (§2)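 MDA-MB-231 cells grown to 80-90% confluency, transfected with 500 ng of ERα (pSG5 mERα) or ERβ (pSG5-hERβ) expression vector plus pRL-SV40 Renilla for normalization, then reseeded. Cells incubated with E2 (100 nM), compound at 1 µM, or tamoxifen at 1 µM. Dual luciferase readout reported as percent normalized RLU, triplicate experiments with three replicates each.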

MDA-MB-231 [11] = experiment: Induction of cell cycle arrest in human MDA-MB-231 cells assessed as accumulation at G2/M phase at 2 uM incubated for 24 hrs by PI staining based flow cytometry analysis (reference value: 4.35 to 19.56 %); assay type: functional
MDA-MB-231 [12] = experiment: Induction of cell cycle arrest in human MDA-MB-231 cells assessed as accumulation at S phase at 6 uM incubated for 24 hrs by PI staining based flow cytometry analysis (reference value: 40.37 to 57.89 %); assay type: functional
MDA-MB-231 [13] = experiment: Induction of ROS production in human MDA-MB-231 cells at 2 to 6 uM incubated for 24 hrs by DCFH-DA staining based flow cytometry analysis; assay type: functional, cell-based; conditions: dose 2-6 µM
Outline: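 MDA-MB-231 cells (1 × 10^6) seeded in 6-well plates for 24 h, then treated at several concentrations for 24 h. Cells trypsinized, fixed in cold methanol, stained with 30 µg/mL DCFH-DA for 30 min in the dark at room temperature, and analysed by flow cytometry.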

MDA-MB-231 [14] = experiment: Induction of cell cycle arrest in human MDA-MB-231 cells assessed as accumulation at G2/M phase at 6 uM incubated for 24 hrs by PI staining based flow cytometry analysis (reference value: 4.35 to 19.56 %); assay type: functional
MDA-MB-231 [15] = experiment: Induction of apoptosis in human MDA-MB-231 cells assessed as late apoptotic cells at 4 uM incubated for 24 hrs by annexin-V-FITC and PI staining based flow cytometry analysis (reference value: 0.28 to 0.84 %); assay type: functional
[16] = molecular target: Estrogen receptor beta (Homo sapiens) (UniProt Q92731); experiment: Transactivation of ERbeta (unknown origin) transfected in human MDA-MB-231 cells at 1 uM by dual luciferase receptor assay; assay type: cell-based; outline: as §2
Estrogen receptor beta (Homo sapiens), sequence (Q92731 whole entry): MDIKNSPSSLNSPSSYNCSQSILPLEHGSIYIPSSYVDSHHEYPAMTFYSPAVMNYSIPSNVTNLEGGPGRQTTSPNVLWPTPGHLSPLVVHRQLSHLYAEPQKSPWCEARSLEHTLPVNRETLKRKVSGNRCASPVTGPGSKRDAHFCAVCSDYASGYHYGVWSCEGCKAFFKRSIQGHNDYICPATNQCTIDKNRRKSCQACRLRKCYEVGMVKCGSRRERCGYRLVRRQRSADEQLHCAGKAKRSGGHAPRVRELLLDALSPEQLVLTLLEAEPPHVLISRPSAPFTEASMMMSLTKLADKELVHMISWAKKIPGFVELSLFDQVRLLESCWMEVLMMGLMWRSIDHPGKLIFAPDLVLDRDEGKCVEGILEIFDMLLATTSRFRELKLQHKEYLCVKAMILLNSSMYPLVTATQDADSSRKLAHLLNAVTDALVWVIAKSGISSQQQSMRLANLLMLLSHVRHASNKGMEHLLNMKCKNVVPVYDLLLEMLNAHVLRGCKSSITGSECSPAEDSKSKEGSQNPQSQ

MDA-MB-231 [17] = experiment: Induction of apoptosis in human MDA-MB-231 cells assessed as early apoptotic cells at 6 uM incubated for 24 hrs by annexin-V-FITC and PI staining based flow cytometry analysis (reference value: 0.28 to 4.68 %); assay type: functional; outline: as §1

SMILES | Activity (MDA-MB-231 [1]) [%] | Activity (MDA-MB-231 [2]) [%] | Activity (Tubulin (Homo sapiens)) | Activity (MDA-MB-231 [3]) [%] | IC50 (MDA-MB-231 [4]) [µM] | Activity (MDA-MB-231 [5]) [%] | viability at 4 µM (MDA-MB-231 [6]) [%] | Activity (MDA-MB-231 [7]) | Activity (MDA-MB-231 [8]) [%] | Activity (MDA-MB-231 [9]) [%] | Activity [10] | Activity (MDA-MB-231 [11]) [%] | Activity (MDA-MB-231 [12]) [%] | Activity (MDA-MB-231 [13]) | Activity (MDA-MB-231 [14]) [%] | Activity (MDA-MB-231 [15]) [%] | Activity [16] | Activity (MDA-MB-231 [17]) [%] | Activity ([16]; filed as activator)
COc1ccc2c(c1)c(Cc1ccc(OCCN3CCCCC3)cc1)c(-c1cc(OC)c(OC)c(OC)c1)n2Cc1ccc(OCCN2CCCCC2)cc1 | 16.02 | 0.55 | Active | 1.69 | 2.42 | 15.43 | 56 | Active | 34.3 | 29.41 | inactive | 12.45 | 29.41 | Active | 8.91 | 26.25 | inactive | 17.19 | –
CCN(CC)CCOc1ccc(Cc2c(-c3cc(OC)c(OC)c(OC)c3)n(Cc3ccc(OCCN(CC)CC)cc3)c3ccc(OC)cc23)cc1 | 4.19 | 2.09 | Active | 3.29 | 2.34 | 8.09 | 77.9 | Active | 38.21 | 38.03 | inactive | 10.07 | 36.56 | Active | 5.84 | 14.66 | – | 14.01 | Active
COc1ccc2c(c1)c(Cc1ccc(OCCN(C)C)cc1)c(-c1cc(OC)c(OC)c(OC)c1)n2Cc1ccc(OCCN(C)C)cc1 | 18.17 | 9.08 | Active | 3.44 | 3.78 | 0.22 | 58.3 | Active | 38.78 | 38.65 | inactive | 0.79 | 35.63 | Active | 0 | 20.05 | – | 39.6 | Active
COc1ccc2c(c1)c(Cc1ccc(OC(C)CN(C)C)cc1)c(-c1cc(OC)c(OC)c(OC)c1)n2Cc1ccc(OC(C)CN(C)C)cc1 (configuration not stated) | 28.04 | 7.58 | Active | 3.55 | 3.88 | 9.55 | 53.2 | Active | 40.83 | 40.83 | inactive | 12.85 | 42.27 | Active | 8.37 | 15.18 | – | 20.52 | Active

Source: ChEMBL document CHEMBL4811308, “Design, synthesis and broad spectrum antibreast cancer activity of diarylindoles via induction of apoptosis in aggressive breast cancer cells” (Bioorg Med Chem, 2021)
